Test results reported in PubChem BioAssay AID652163 (Broad Institute, 2013).
In all, about 360,000 compounds went through this assay and about 500 (0.14%) were called active. Many of the other results were omitted from the sample, so actives are more common in it than they were. Values without a mark were called inactive.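 Rule for the calls: active = mean inhibition of at least 70% across replicates, with every replicate also reaching that level; inconclusive = mean inhibition reaches 70% but some replicates fall short; inactive = mean inhibition below 70%.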

target: Protein S100-A4 (Homo sapiens) (UniProt P26447); experiment: human S100A4 protein-peptide interaction blockers – biochemical, fluorescence polarization, TAMRA-MyoIIA peptide, primary screen (AID 652163); conditions: at 10.7 µM, stronger effect = higher value
Procedure, shortened: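 Test system: S100A4 monomer protein; Medium: HEPES pH 7.2 with CaCl2, KCl, NaCl, DTT, Triton; Probe or stimulus: TAMRA-labelled myosin IIA heavy-chain peptide probe, 5 nM; Doses: one dose per compound; Times: polarization read 5 min after assay mix addition, stable 5–60 min; Benchmarks: neutral control DMSO, positive control TFP.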

Protein S100-A4 (Homo sapiens), sequence (P26447 whole entry, looked up): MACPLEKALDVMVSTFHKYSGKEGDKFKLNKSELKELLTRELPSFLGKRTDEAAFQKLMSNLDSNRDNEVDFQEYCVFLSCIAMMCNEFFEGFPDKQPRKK

| SMILES | inhibition |
| --- | --- |
| C[C@H]1CCCCO[C@H](CN(C)S(C)(=O)=O)[C@@H](C)CN([C@@H](C)CO)C(=O)c2cc(NC(=O)C3CCCCC3)ccc2O1 | 3.69% |
| CC(=O)N(C)C[C@@H]1Oc2cc(-c3cccc(F)c3)ccc2S(=O)(=O)N([C@H](C)CO)C[C@H]1C | -20.8% |
| C[C@@H](NC(=O)C[C@H]1C[C@@H]2c3cc(NC(=O)C4CCC4)ccc3O[C@@H]2[C@@H](CO)O1)c1ccccc1 | 8.72% |
| CO[C@H]1CN(C)C(=O)c2cc(NC(=O)Nc3ccccc3F)ccc2OC[C@@H](C)N(CCC(F)(F)F)C[C@@H]1C | -11.4% |
| Cn1cnc(S(=O)(=O)N2C[C@H](O)COC[C@@H]3O[C@H](CC(=O)NC4Cc5ccccc5C4)CC[C@H]32)c1 | 2.44% |
| C[C@@H]1CN([C@@H](C)CO)C(=O)c2cc(NC(=O)c3ccncc3)ccc2O[C@H]1CN(C)Cc1ccc(C(=O)O)cc1 | 3.13% |
| Cc1ccc(S(=O)(=O)N(C)C[C@H]2Oc3ccc(NC(=O)Cc4cn(C)c5ccccc45)cc3CC(=O)N([C@@H](C)CO)C[C@H]2C)cc1 | 12.9% |
| Cc1cccc(S(=O)(=O)N2C[C@@H]3[C@H](c4ccccc42)[C@@H](CO)N3C(=O)c2ccccc2)c1 | 3.03% |
| CCCN1C[C@@H](C)[C@@H](OC)CN(C)C(=O)c2cc(NC(=O)CC(F)(F)F)ccc2OC[C@H]1C | -32.9% |
| COc1ccc(NC(=O)N[C@H]2CC[C@@H](CCNS(=O)(=O)c3cccc(Cl)c3)O[C@H]2CO)cc1 | 18.1% |
| O=C(N[C@H]1CC[C@@H](CCNS(=O)(=O)Cc2ccccc2)O[C@H]1CO)c1ccccc1F | 106% (active) |
| COc1cccc(S(=O)(=O)N[C@@H]2C=C[C@H](CC(=O)NC3CCC3)O[C@@H]2CO)c1 | 11.1% |
| CN(C)C(=O)[C@@H]1[C@@H](CO)[C@@H]2Cn3c(ccc(-c4ccccc4F)c3=O)[C@@H]2N1C(=O)C1CC1 | -4.07% |
| CCOc1ccc(N(CC(=O)NCCOc2ccccc2OC)S(=O)(=O)c2ccccc2)cc1 | 116% (active) |
| CC(C)[C@@H]1COCn2nncc2CCCC(=O)N1 | -3.23% |
| Cc1ccc(CN(C)C[C@H]2OCc3cn(nn3)CCCC(=O)N([C@@H](C)CO)C[C@H]2C)cc1 | -1.4% |
| C[C@H](O)C#Cc1ccc2c(c1)O[C@H](CN(C)Cc1ccccn1)[C@H](C)CN([C@H](C)CO)S2(=O)=O | -12.6% |
| CN(C)C(=O)c1ccc(-c2ccc([C@@H]3[C@H](C#N)N(C(=O)C4CC4)[C@H]3CO)cc2)cc1 | -6.47% |
| Cc1noc(C)c1NC(=O)Nc1ccc2c(c1)C(=O)N([C@H](C)CO)C[C@H](C)[C@@H](CN(C)S(C)(=O)=O)OCCCC[C@H](C)O2 | 7.29% |

| SMILES | inhibition |
| --- | --- |
| CO[C@H]1CN(C)C(=O)c2cc(NC(=O)C3CC3)ccc2OC[C@H](C)N(C(=O)CN(C)C)C[C@H]1C | 99.6% (active) |
| COc1cccc(-c2ccc3n(c2=O)C[C@H]2[C@H](CO)[C@@H](C(=O)NC4CCCC4)[C@@H]3N2C)c1 | 6.59% |
| C[C@H](CO)N1C[C@H](C)[C@@H](CN(C)CC2CC2)Oc2ccc(NC(=O)CCCN(C)C)cc2CC1=O | -0.322% |
| COc1ccc(CCNC(=O)CN(c2ccccc2)S(=O)(=O)c2ccccc2)cc1 | 0.0805% |
| COc1cccc(C(=O)Nc2ccc3c(c2)C(=O)N(C)[C@H]2CC[C@@H](CC(=O)N[C@H](C)c4ccccc4)O[C@H]2CO3)c1 | -0.71% |
| CNC[C@@H]1Oc2ncc(-c3ccc(F)cc3)cc2C(=O)N([C@H](C)CO)C[C@@H]1C | 6.49% |
| COC(=O)c1c(NC(=O)C2CC(C)=C(C)CC2C(=O)O)sc2c1CCCCC2 (stereo not drawn) | -3.38% |
| Cc1cccc(S(=O)(=O)N2C[C@@H]3[C@H](c4ccccc42)[C@H](CO)N3CC2CCOCC2)c1 | 86.4% (active) |
| N[C@@H]1CC[C@H](CCn2cc(C3CC3)nn2)O[C@@H]1CO | 5.57% |
| COCC#Cc1cnc2c(c1)C(=O)N([C@H](C)CO)C[C@@H](C)[C@@H](CN(C)C(=O)Nc1cccc(F)c1)O2 | -1.97% |
| O=C(C[C@@H]1CC[C@@H]2[C@H](COC[C@H](O)CN2C(=O)c2ccc3c(c2)OCO3)O1)NC1CCCC1 | 6.17% |
| CN1c2ccc(-c3ccccc3)cc2[C@@H]2[C@@H](CCN2C(=O)c2ccncc2)[C@@H]1CO | 0.924% |
| COC(=O)c1c(NC(=O)CSc2nncs2)sc2c1CCCCC2 | -2.13% |
| COC(=O)C(CC#Cc1ccc2c(c1)[C@]1(C(=O)N2)[C@H](c2ccccc2OCCO)N2[C@H](c3ccccc3)[C@H](c3ccccc3)OC(=O)[C@H]2[C@@H]1C(N)=O)C(=O)OC | -5.68% |
| N#C[C@@H]1[C@H](c2ccccc2C2=CCCCC2)[C@@H](CO)N1S(=O)(=O)c1cccc(F)c1 | 124% (active) |
| C[C@@H]1CN([C@@H](C)CO)C(=O)c2cc(NS(C)(=O)=O)ccc2O[C@@H]1CN(C)C(=O)Nc1ccccc1 | -7.83% |
| CN1CCN(C(=O)C[C@@H]2C=C[C@@H](NS(=O)(=O)c3cccc(F)c3)[C@@H](CO)O2)CC1 | 103% (active) |
| O=C(C[C@@H]1C=C[C@H](NC(=O)CN2CCOCC2)[C@@H](CO)O1)NCc1cccc(F)c1 | 12.6% |
| CS(=O)(=O)Nc1ccc2c(c1)[C@H]1C[C@H](CC(=O)NC3CCCC3)O[C@@H](CO)[C@H]1O2 | 5.62% |
